Experimental data taken from ChEMBL document CHEMBL1671760, “Pharmacokinetics and pharmacogenomics of once-daily raltegravir and atazanavir in healthy volunteers” (Antimicrob Agents Chemother, 2010).

Tests used:
[1] = system: Plasma; assay: Plasma concentration in healthy human assessed as raltegravir-glucoronide at 400 mg, po Bid for 1 week measured 12 hrs post dose by LC-MS/MS analysis; format: ADME, organism-based; details: in vivo
Summary of the method: (§1)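 Healthy volunteers (24–51 y) took raltegravir 400 mg twice daily for 1 week in a crossover with at least 3 days between arms, dosing ≥1 h before or 2 h after food. After a witnessed dose, blood was drawn at 1, 2, 4, 8 and 12 h, with meals from 1 h. Plasma was analysed by LC-MS-MS after acetonitrile precipitation, using noncompartmental linear-trapezoidal AUC and log10-transformed geometric means.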

[2] = AUC (0 to12 hrs) in healthy human at 400 mg, po qd coadministered with atazanavir 400 mg, po qd for 1 week by LC-MS/MS analysis; details: plasma
[3] = AUC (12 to24 hrs) in healthy human at 400 mg, po qd coadministered with atazanavir 400 mg, po qd for 1 week by LC-MS/MS analysis; details: plasma
[4] = Renal clearance in healthy human at 400 mg, […] coadministered with atazanavir 400 mg, po qd for 1 week by LC-MS/MS analysis; format: ADME, organism-based; details: plasma, read-out: CL_renal
Summary of the method: (§2)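 Once-daily raltegravir 400 mg with atazanavir 400 mg was given for 1 week, with plasma and urine collected over 24 h and assayed by LC-MS-MS. Clearances were computed noncompartmentally: CL/F = dose/AUC(τ), renal CL = urinary amount/plasma AUC over the same interval, and Fe/F = Ae/(dose/F).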

[5] = system: Plasma; assay: Renal clearance in healthy human assessed as raltegravir-glucoronide at 400 mg, po Bid for 1 week by LC-MS/MS analysis; format: ADME, organism-based; details: in vivo, 168 h
Summary of the method: (§3)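 Raltegravir 400 mg was given twice daily for 1 week, with 12-h plasma and urine profiles measured by LC-MS-MS. Apparent oral clearance was dose/AUC over the dosing interval. Renal clearance was the amount excreted in urine divided by plasma AUC over the same interval. Fe/F was Ae/(dose/F), with F unknown.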

[6] = system: Homo sapiens; assay: AUC (0 to12 hrs) in healthy human assessed as raltegravir-glucoronide at 400 mg, po Bid for 1 week by LC-MS/MS analysis; format: ADME, organism-based, Plasma; parameters: dose 400 mg, time < 12 hr, route oral; details: in vivo, 12 h; summary of the method: as §1
[7] = Drug level in healthy human urine at 400 mg, po Bid coadministered with atazanavir 400 mg, po qd for 1 week measured at 0-12 hrs post dose by LC-MS/MS analysis; format: ADME, organism-based; details: in vivo, in the assay text read “po qd” for “po Bid”
Summary of the method: (§4)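 Steady state was reached after 1 week of once-daily raltegravir 400 mg with atazanavir 400 mg in healthy adults. All urine was collected over 24 h after the witnessed dose and combined into 2-h pools. Raltegravir and raltegravir-glucuronide were assayed by LC-MS-MS, and amounts excreted were summed for 0–12 h and 12–24 h.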

[8] = system: Homo sapiens; assay: AUC (0 to tau) in human at 400 mg, po Bid coadministered with atazanavir 400 mg, po qd for 1 week by LC-MS/MS analysis; format: ADME, organism-based, Plasma; details: in vivo, 168 h, in the assay text read “po qd” for “po Bid”
Summary of the method: (§5)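 Arm B of a crossover in healthy adults (24–51 y), separated from the other arm by at least 3 days. Subjects took raltegravir 400 mg plus atazanavir 400 mg once daily for 1 week in a semifasted state. Plasma was sampled over 24 h after a witnessed dose. Raltegravir was quantified by LC-MS-MS after acetonitrile protein precipitation, and the glucuronide by negative-mode SRM (m/z 619.1→316.0) with a d3 internal standard. Noncompartmental analysis used the linear trapezoidal rule.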

[9] = Plasma concentration in healthy human at 400 mg, po Bid for 1 week measured 12 hrs post dose by LC-MS/MS analysis; format: ADME, organism-based; summary of the method: as §1
[10] = Drug level in healthy human urine assessed as raltegravir-glucoronide at 400 mg, po Bid for 1 week measured at 0-12 hrs post dose by LC-MS/MS analysis; format: ADME, organism-based; details: in vivo
Summary of the method: (§6)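 Healthy volunteers took raltegravir 400 mg twice daily for 1 week. After the witnessed dose, all urine was collected over 12 h and pooled into 2-h aliquots, then frozen at −70°C. Raltegravir and its glucuronide were measured by LC-MS-MS, and amounts were summed over 0–12 h. Values are geometric means of log10-transformed data.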

[11] = system: Plasma; assay: Renal clearance in healthy human assessed as raltegravir-glucoronide at […] coadministered with atazanavir 400 mg, po qd for 1 week by LC-MS/MS analysis; format: ADME, organism-based; details: in vivo, 168 h; summary of the method: as §2
[12] = Ctau in healthy human plasma at 400 mg, po Bid for 1 week by LC-MS/MS analysis; format: ADME, organism-based; details: read-out: Ctau; summary of the method: as §1
[13] = Drug level in healthy human urine at 400 mg, po Bid for 1 week measured at 0-12 hrs post dose by LC-MS/MS analysis; format: ADME, organism-based; details: in vivo; summary of the method: as §6
[14] = system: Plasma; assay: Plasma concentration in healthy human assessed as raltegravir-glucoronide at 400 mg, po […] coadministered with atazanavir 400 mg, po qd for 1 week measured 12 hrs post dose by LC-MS/MS analysis; format: ADME, organism-based; details: in vivo; summary of the method: as §5
[15] = AUC (0 to tau) in healthy human at 400 mg, po Bid for 1 week by LC-MS/MS analysis; format: ADME, organism-based; details: plasma; summary of the method: as §1
[16] = Drug level in healthy human urine assessed as raltegravir-glucoronide at 400 mg, […] coadministered with atazanavir 400 mg, po qd for 1 week measured at 0-12 hrs post dose by LC-MS/MS analysis; format: ADME, organism-based; details: in vivo; summary of the method: as §4
[17] = Apparent total plasma clearance in healthy human at 400 mg, po Bid coadministered with atazanavir 400 mg, po qd for 1 week by LC-MS/MS analysis; format: ADME, organism-based; details: in the assay text read “po qd” for “po Bid”; summary of the method: as §2
[18] = Ratio of drug level to raltegravir-glucoronide level in healthy human urine at 400 mg, po Bid for 1 week by LC-MS/MS analysis; format: ADME, organism-based; details: in vivo, 168 h; summary of the method: as §6
[19] = Ratio of drug level to raltegravir-glucoronide level in healthy human urine at 400 mg, po Bid coadministered with atazanavir 400 mg, po qd for 1 week by LC-MS/MS analysis; format: ADME, organism-based; details: in vivo, 168 h, in the assay text read “po qd” for “po Bid”; summary of the method: as §4
[20] = system: Plasma; assay: Ctau in healthy human plasma assessed as raltegravir-glucoronide at 400 mg, po Bid for 1 week by LC-MS/MS analysis; format: ADME, organism-based; details: in vivo, 168 h; summary of the method: as §1
[21] = Apparent total plasma clearance in healthy human at 400 mg, po Bid for 1 week by LC-MS/MS analysis; format: ADME, organism-based; summary of the method: as §3
[22] = system: Plasma; assay: Ctau in healthy human plasma assessed as raltegravir-glucoronide at 400 mg, […] coadministered with atazanavir 400 mg, po qd for 1 week by LC-MS/MS analysis; format: ADME, organism-based; details: in vivo, 168 h; summary of the method: as §5
[23] = Apparent clearance of oral drug in healthy human assessed as drug excreted unchanged at 400 mg, po Bid for 1 week by LC-MS/MS analysis; format: ADME, organism-based; details: in vivo, read-out: Fraction excreted unchanged; summary of the method: as §3
[24] = Apparent clearance of oral drug in healthy human assessed as drug excreted unchanged at 400 mg, po […] coadministered with atazanavir 400 mg, po qd for 1 week by LC-MS/MS analysis; format: ADME, organism-based; details: in vivo, read-out: Fraction excreted unchanged; summary of the method: as §2
[25] = system: Plasma; assay: Cmax in healthy human plasma assessed as raltegravir-glucoronide at 400 mg, po Bid for 1 week by LC-MS/MS analysis; format: ADME, organism-based; parameters: dose 400 mg, route oral; details: in vivo, 168 h; summary of the method: as §1
[26] = Drug level in healthy human urine at 400 mg, po Bid coadministered with atazanavir 400 mg, po qd for 1 week measured at 12 to 24 hrs post dose by LC-MS/MS analysis; format: ADME, organism-based; details: in vivo, in the assay text read “po qd” for “po Bid”; summary of the method: as §4
[27] = Cmax in healthy human plasma at 400 mg, po qd coadministered with atazanavir 400 mg, po qd for 1 week by LC-MS/MS analysis
[28] = AUC (0 to12 hrs) in healthy human at 400 mg, po Bid for 1 week by LC-MS/MS analysis; format: ADME, organism-based; parameters: dose 400 mg, time < 12 hr, route oral; details: plasma; summary of the method: as §1
[29] = system: Homo sapiens; assay: AUC (12 to 24 hrs) in healthy human assessed as raltegravir-glucoronide at 400 mg, po […] coadministered with atazanavir 400 mg, po qd for 1 week by LC-MS/MS analysis; format: ADME, organism-based, Plasma; parameters: time 12-24 hr, dose 400 mg, route oral; details: in vivo; summary of the method: as §5
[30] = Plasma concentration in healthy human at 400 mg, po qd coadministered with atazanavir 400 mg, po qd for 1 week measured 12 hrs post dose by LC-MS/MS analysis
[31] = Cmax in healthy human plasma at 400 mg, po Bid for 1 week by LC-MS/MS analysis; format: ADME, organism-based; parameters: dose 400 mg, route oral; summary of the method: as §1
[32] = system: Plasma; assay: Cmax in healthy human plasma assessed as raltegravir-glucoronide at 400 mg, […] coadministered with atazanavir 400 mg, po qd for 1 week by LC-MS/MS analysis; format: ADME, organism-based; parameters: dose 400 mg, route oral; details: in vivo, 168 h; summary of the method: as §5
[33] = Drug level in healthy human urine assessed as raltegravir-glucoronide at 400 mg, […] coadministered with atazanavir 400 mg, po qd for 1 week measured at 12 to 24 hrs post dose by LC-MS/MS analysis; format: ADME, organism-based; details: in vivo; summary of the method: as §4
[34] = Ctau in healthy human plasma at 400 mg, po qd coadministered with atazanavir 400 mg, po qd for 1 week by LC-MS/MS analysis
[35] = Renal clearance in healthy human at 400 mg, po Bid for 1 week by LC-MS/MS analysis; format: ADME, organism-based; details: plasma, read-out: CL_renal; summary of the method: as §3

Cp [1]: 45 ng/mL
AUC at 12 h [2]: 4660 ng·h/mL
AUC [3]: 875 ng·h/mL
CL renal at 168 h [4]: 39 mL/min
CL_renal [5]: 421 mL/min
AUC [6]: 3267 ng·h/mL
Drug uptake [7]: 10.81 mg
AUC [8]: 6080 ng·h/mL
concentration at 12 h [9]: 46 ng/mL
Drug uptake [10]: 82.5 mg
CL_renal [11]: 692 mL/min
concentration at 168 h [12]: 46 ng/mL
Drug uptake [13]: 11.66 mg
Cp [14]: 41 ng/mL
AUC tau at 168 h [15]: 3530 ng·h/mL
Drug uptake [16]: 84.51 mg
CL/F [17]: 1100 mL/min
Ratio [18]: 7.08
Ratio [19]: 7.81
Ctau [20]: 45 ng/mL
CL/F [21]: 1890 mL/min
Ctau [22]: 8 ng/mL
dose excreted at 168 h [23]: 2.9%
dose excreted at 168 h [24]: 3.5%
Cmax [25]: 799 ng/mL
Drug uptake [26]: 0.41 mg
Cmax [27]: 1400 ng/mL
AUC at 12 h [28]: 3530 ng·h/mL
AUC [29]: 342 ng·h/mL
concentration at 12 h [30]: 69 ng/mL
Cmax [31]: 1020 ng/mL
Cmax [32]: 458 ng/mL
Drug uptake [33]: 7.03 mg
concentration at 168 h [34]: 18 ng/mL
CL renal at 168 h [35]: 55 mL/min
SMILES: Cc1nnc(C(=O)NC(C)(C)c2nc(C(=O)NCc3ccc(F)cc3)c(O)c(=O)n2C)o1 [RALTEGRAVIR]
